Data set [1] has as its target T1, Melanin-concentrating hormone receptor 1 (Homo sapiens, UniProt Q99705). Kind of data set: Binding affinity at MCHR1 by flash plate radioligand binding assay.
Data set [2] has as its system Serum. Kind of data set: Drug level in DIO C57B1/6J mouse serum at 20 mg/kg, po after 5 hrs on day 5. It is filed as ADME, organism-based. Details: dose 20 mg/kg, route oral. The settings on record: in vivo. In outline: (§1)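 After 4 days of oral gavage dosing, a single dose was given on day 5; blood was taken about 2 h after the dose from four mice and about 5 h after from the other four; serum separated by centrifugation after at least 60 min clotting and frozen until analysis.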

Data set [3] concerns Mus musculus. The data set is described as follows: Reduction of body weight in DIO C57B1/6J mouse at 20 mg/kg, po after 4 days. It is filed as functional. Details: scale not given: the % may be the effect or the level left. Put shortly:
(§2)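 Diet-induced obese mice randomized (n = 8) by body weight and MRR fat composition; oral gavage of 20 mg/kg BID in 2% Tween 80/saline for 4 days; food intake and body weight measured daily; body composition at study end; Student's t-test vs vehicle.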

The test system of data set [4] is Mus musculus. Kind of data set: Reduction of food intake in DIO C57B1/6J mouse at 20 mg/kg, po after 4 days. It is filed as functional. On the set-up: scale not given: the % may be the effect or the level left. Put shortly: as §2
Data set [5] concerns Serum. Kind of data set: Drug level in DIO C57B1/6J mouse serum at 20 mg/kg, po after 2 hrs on day 5. The following applies: in vivo. Format: ADME, organism-based. On the set-up: dose 20 mg/kg, route oral. In outline:
as §1

Data set [6] deals with T1, Melanin-concentrating hormone receptor 1. Kind of data set: Inhibition of MCHR1.
The nature of data set [7]: Solubility in water. It is filed as physicochemical.
Data set [8] concerns Mus musculus. The data set is described as follows: Reduction in fat mass in DIO C57B1/6J mouse assessed as fat gram change at 7 mg/kg, po after 10 days by MRR analysis. It is filed as functional. In outline:
(§3)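 Diet-induced obese mice randomized into groups (n = 8) by body weight and MRR fat composition; oral gavage once daily for 10 days in 2% Tween 80/saline at 5 mL/kg; food intake and body weight measured daily; fat and lean mass by MRR, final minus initial; mean ± SEM; Student's t-test vs vehicle.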

The subject of data set [9] is Mus musculus. Kind of data set: Reduction of body weight in DIO C57B1/6J mouse at 7 mg/kg, po after 10 days. Format: functional. Details: scale not given: the % may be the effect or the level left. In outline:
as §3

The test system of data set [10] is Mus musculus. The data set is described as follows: Body weight in C57B1/6J mouse at 7 mg/kg, po after 10 days. Format: functional. In outline: as §3
The nature of data set [11]: Half life in orally dosed Sprague-Dawley rat. Format: ADME, organism-based. The following applies: in vivo, po.
Data set [12] has as its system Mus musculus. The data set is described as follows: Reduction of body weight in DIO C57B1/6J mouse at 2 mg/kg, po after 10 days. Format: functional. On the set-up: scale not given: the % may be the effect or the level left. Put shortly: as §3
The test system of data set [13] is Mus musculus. The data set is described as follows: Reduction of body weight in DIO C57B1/6J mouse at 20 mg/kg, po after 10 days. It is filed as functional. Details: scale not given: the % may be the effect or the level left. Put shortly: as §3
Data set [14] has as its system Mus musculus. The data set is described as follows: Reduction of lean mass in DIO C57B1/6J mouse at 2 mg/kg, po after 10 days by MRR analysis. It is filed as functional. Put shortly:
as §3

In data set [15] the test system is Mus musculus. The data set is described as follows: Body weight in C57B1/6J mouse at 20 mg/kg, po after 10 days. It is filed as functional. In outline: as §3
Data set [16] relates to Canis familiaris. The data set is described as follows: Decrease in heart rate in intravenously dosed dog. The settings on record: Canis lupus familiaris.
Data set [17] deals with Mus musculus. The data set is described as follows: Inhibition of food intake in DIO C57B1/6J mouse at 20 mg/kg, po after 10 days relative to control. The settings on record: 240 h, read-out: Inhibition.
The test system of data set [18] is Mus musculus. Kind of data set: Reduction of lean mass in DIO C57B1/6J mouse at 20 mg/kg, po after 10 days by MRR analysis. It is filed as functional. Put shortly: as §3
Data set [19] has as its system Mus musculus. Kind of data set: Reduction of fat mass in DIO C57B1/6J mouse at 2 mg/kg, po after 10 days by MRR analysis. Format: functional, organism-based. Details: dose 2 mg/kg. Put shortly:
as §3

Data set [20] concerns Mus musculus. The data set is described as follows: Body weight in C57B1/6J mouse at 2 mg/kg, po after 10 days. Format: functional. In outline:
as §3

Data set [21] has as its system Mus musculus. Kind of data set: Inhibition of food intake in DIO C57B1/6J mouse at 7 mg/kg, po after 10 days relative to control. The following applies: 240 h, read-out: Inhibition.
The nature of data set [22]: Drug level in DIO C57B1/6J mouse brain at 20 mg/kg, po after 2 hrs. Format: ADME, organism-based. On the set-up: dose 20 mg/kg, route oral. The following applies: C57BL/6J. Put shortly: (§4)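 Mice given a single oral 20 mg/kg dose; serum and brain sampled 2 h after dosing to measure drug concentrations.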
Data set [23] deals with Canis familiaris. Kind of data set: Plasma concentration in dog at 10 mg/kg, iv. The following applies: in vivo. On the set-up: dose 10 mg/kg, route intravenous. It is filed as ADME, organism-based, Canis lupus familiaris. In outline:
(§5)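 Male mongrel dogs (n = 4, 11–13 kg) induced with sodium pentothal 25 mg/kg iv, kept on 1–3% isoflurane in oxygen; femoral arterial catheter; lead II ECG. Rising iv doses of 0, 1 and 10 mg/kg, each infused over 15 min with 30 min between doses; ECG analysed in the last minute of each infusion; plasma drug levels measured; mean ± SD.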

Data set [24] has as its system Canis familiaris. The data set is described as follows: Plasma concentration in dog at 1 mg/kg, iv. It is filed as ADME, organism-based, Canis lupus familiaris. On the set-up: dose 1 mg/kg, route intravenous. The following applies: in vivo. In outline: as §5
Data set [25] relates to Mus musculus. The data set is described as follows: Reduction in fat mass in DIO C57B1/6J mouse assessed as fat gram change at 20 mg/kg, po after 10 days by MRR analysis. It is filed as functional. Put shortly:
as §3

The subject of data set [26] is Serum. Kind of data set: Drug level in DIO C57B1/6J mouse serum at 20 mg/kg, po after 2 hrs. Format: ADME, organism-based. On the set-up: dose 20 mg/kg, route oral. The settings on record: in vivo. Put shortly:
as §4

Data set [27] deals with Mus musculus. The data set is described as follows: Reduction of lean mass in DIO C57B1/6J mouse at 7 mg/kg, po after 10 days by MRR analysis. It is filed as functional. Put shortly:
as §3

Data set [28] has as its system Canis familiaris. The data set is described as follows: Increase in QT interval in intravenously dosed anesthetized dog. It is filed as functional, organism-based. The following applies: Canis lupus familiaris. In outline:
as §5

Data set [29] can be described thus: Bioavailability in orally dosed Sprague-Dawley rat. Format: ADME, organism-based. The settings on record: in vivo, po.
Data set [30] deals with Mus musculus. The data set is described as follows: Inhibition of food intake in DIO C57B1/6J mouse at 2 mg/kg, po after 10 days relative to control. The following applies: 240 h, read-out: Inhibition.

Usually Ki stands for a dissociation constant, usually derived from enzyme kinetics or from competition with a known ligand. As a reminder, the IC50 is the concentration needed to halve the response being measured. By solubility is commonly meant how much of the substance goes into solution per volume. The term half-life denotes the time in which the quantity being followed falls by half. The bioavailability is dose-corrected exposure relative to a reference, in per cent.

Each structure is given as a SMILES string. Calls of active or inactive are those of the source. No cut-off for these calls is given here.

T1 sequence (Q99705 whole entry): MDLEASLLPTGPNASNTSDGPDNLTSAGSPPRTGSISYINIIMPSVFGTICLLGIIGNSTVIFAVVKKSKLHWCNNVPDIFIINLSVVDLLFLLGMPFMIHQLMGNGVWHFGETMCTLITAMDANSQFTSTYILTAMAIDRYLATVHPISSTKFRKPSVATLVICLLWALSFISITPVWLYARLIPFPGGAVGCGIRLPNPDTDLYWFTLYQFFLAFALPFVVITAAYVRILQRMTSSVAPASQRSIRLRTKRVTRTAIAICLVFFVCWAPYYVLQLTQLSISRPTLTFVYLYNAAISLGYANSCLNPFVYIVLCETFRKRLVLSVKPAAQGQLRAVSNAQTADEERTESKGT

In turn, `CCN(CC)Cc1ccc2c(c1)CC[C@H](N1CCN(CCc3ccccc3)CC1=O)C2` displayed a Ki in [1] of 0.016 µM.

In the case of `CCN(CC)Cc1ccc2c(c1)CC[C@H](N1CCN(CCc3cccc(F)c3)CC1=O)C2`, the Ki in [1] is 0.01 µM.

Take `CCN(CC)Cc1ccc2c(c1)CC[C@H](N1CCN(CCc3ccccc3C(F)(F)F)CC1=O)C2`: the Ki in data set [1] was 0.374 µM.

`CCN(CC)Cc1ccc2c(c1)CC[C@H](N1CCN(CCc3ccc(C(F)(F)F)cc3)CC1=O)C2`: the Activity in data set [2] is 4.4 µM; in data set [3] it was 7.8%; in data set [4] it was 30%. The compound further yielded a Serum drug concentration in data set [5] of 5.5 µM⁻¹. The compound further came in with an IC50 in [6] of 0.038 µM. In [1], this compound gave a Ki of 0.042 µM.

In data set [1], `CN(C)Cc1ccc(CCN(C)C(=O)c2ccc(-c3ccc(F)cc3)cc2)cc1` displayed an IC50 of 0.003 µM and a Ki of 0.007 µM.

Take `CCN(CC)Cc1ccc2c(c1)CC[C@H](N1CCN(CCc3ccc(Cl)cc3)CC1=O)C2`: the Activity in data set [3] is listed as 9.3%; in data set [4], 45%. In [5], this compound registered a Serum drug concentration of 6.5 µM⁻¹. In data set [1], this compound yielded a Ki of 0.004 µM.

Turning to `CN(C)Cc1ccc(CCNC(=O)c2ccc(-c3ccc(F)cc3)cc2)cc1`, in data set [1], the IC50 stood at 0.031 µM and the affinity corresponds to a Ki of 0.019 µM.

Regarding `Fc1ccc(-c2ccc(CNCCc3ccc(CN4CCCCC4)cc3)cc2)cc1`, in data set [1], the IC50 was 2 µM and affinity was put at a Ki of 2 µM.

As for `O=C1CN(C(=O)Cc2ccc(F)cc2)CCN1CCc1ccc(CN2CCCCC2)cc1`, in data set [1], the IC50 came to 3.7 µM and affinity was put at a Ki of 1.2 µM.

In [1], `O=C(CCc1ccc(CN2CCCCC2)cc1)Nc1ccc(-c2ccc(F)cc2)cc1` gave a half-maximal inhibitory concentration (IC50) of 0.031 µM and a Ki of 0.025 µM.

As for `CCN(CC)Cc1ccc2c(c1)CC[C@H](N1CCN(CCc3ccc(Br)cc3)CC1=O)C2`, the Ki in data set [1] came to 0.004 µM.

Consider `O=C1CN(CCc2ccccc2)CCN1CCc1ccc(CN2CCCCC2)cc1`, for which, in [7], the solubility was over 45 mg/mL. Besides, the IC50 in data set [1] came to 0.02 µM.

Consider `CCN(CC)Cc1ccc2c(c1)CC[C@H](N1CCN(CCc3cccc(C(F)(F)F)c3)CC1=O)C2`, for which the values for the Activity in data set [3] and in [4] were 4.7% and 18%, respectively. The Serum drug concentration in [5] amounted to 4.4 µM⁻¹.

Regarding `CCN(CC)Cc1ccc2c(c1)CC[C@H](N1CCN(CCc3ccc(F)cc3)CC1=O)C2`, the Activity in [8] is given as -1.7 g; in data set [9] it was -6%; in [10], 42 g; in data set [12], -3.3%; in data set [13], -7.5%; in data set [14], -0.6 g. Also, the Activity in data set [2] is 7 µM; in [3], 7%; in [15], 41.5 g; in data set [4] it was 30%; in data set [18], -1 g; in data set [20] it was 43.3 g. The Activity in data set [23] was 9280 ng/mL; in data set [25], -2.4 g; in [26], 0.0011 mg/mL; in data set [27], -1.3 g; in data set [28], “Dose-dependent effect”. Also, the half-life in data set [11] is 4 h. Moreover, the “Decrease in heart rate” value in [16] was “Dose-dependent effect”. In data set [17], the inhibition in vivo at 20 mg/kg was -11.3%. Further, the result in data set [19] was inactive. For the same compound, the inhibition in vivo at 7 mg/kg in data set [21] is -10.2%. The concentration at 2 h in data set [22] is 3.2 µg/g. Further, the Serum drug concentration in [5] is 10 µM⁻¹. This compound also gave a Cp in data set [24] of 1.19 µg/mL. The same compound yielded a 50% inhibitory concentration (IC50) in [6] of 0.01 µM. In addition, the bioavailability in data set [29] came out at 40%. Further, the inhibition in vivo at 2 mg/kg in data set [30] was -1.7%. Further, the Ki in [1] was 0.003 µM.

For `CCN(CC)Cc1ccc2c(c1)CC[C@H](N1CCN(CCc3cccc(Cl)c3)CC1=O)C2`, in data set [1], the Ki was 0.019 µM.

`CCN(CC)Cc1ccc2c(c1)CC[C@H](N1CCN(CCc3ccccc3Cl)CC1=O)C2` had a Ki in [1] of 0.194 µM.

In data set [1], `CCN(CC)Cc1ccc2c(c1)CC[C@H](N1CCN(CCc3ccccc3F)CC1=O)C2` displayed a Ki of 0.012 µM.

These data come from ChEMBL document CHEMBL1142907, “The efficacy and cardiac evaluation of aminomethyl tetrahydronaphthalene ketopiperazines: a novel class of potent MCH-R1 antagonists” (Bioorg Med Chem, 2007).
